Tested on: MS2 coat protein
Experiment: apparent Kd, MS2 coat protein; higher = weaker binding; RNA-MaP array; FMN 200 µM where present
Procedure, shortened: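 Green signal from SNAP-549-labelled MS2 coat protein was normalised to red-channel RNA signal and to the median Fmax of control clusters. The protein was titrated from 0.7 or 1.5 nM, doubling to 3 µM, without and then with constant ligand, over designs transcribed by stalled E. coli RNA polymerase on Illumina sequencing-chip clusters, in 100 mM Tris-HCl pH 7.5, 80 mM KCl, 4 mM MgCl2, BSA, DTT, yeast tRNA and Tween-20. The apparent Kd is the median of filtered per-cluster binding-curve fits.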

[1] = designed as: OFF switch for flavin mononucleotide, no ligand
[2] = ligand present: flavin mononucleotide, designed as: OFF switch for flavin mononucleotide
[3] = designed as: ON switch for flavin mononucleotide, no ligand
[4] = ligand present: flavin mononucleotide, designed as: ON switch for flavin mononucleotide

Sequence | apparent Kd [1] [nM] | apparent Kd [2] [nM] | apparent Kd [3] [nM] | apparent Kd [4] [nM]
GUACUGACAGGAUAUACAUGAGGAUCACCCAUGUCCUUGUGCUGACAAAAGUCAGCACGUAGAAGGGUCUGUAC | 22.9 | 207 |  | 
GCCAUCGCAUGAGGAUAUCGUCAGGUUUCCUGACGAGAAGGCAUGUCAUAAGACAUGAGGAUCACCCAUGUAGUUAAGAUGGCA |  |  | 658 | 57
CCUCUACAUGAGGAUCACCCAUGUGAGGAUAUCUCGGAACAACCACUUAAGGCACUCCAGAGAAGGCACGUGUA | 14.9 | 20.9 |  | 
GAAUUCGCAUGAGGAUAUGCACUCAUUUCAUGUGCAGAAGGUAUAACAUUAGACAUGAGGAUCACCCAUGUAUUGGUCAGUAAC |  |  | 15 | 13.4
AGUGUGUGGCAGGAUAUGCGAUUUGUAGGUGUUGCAGAAGGGUCUACAUGAGGAUCACCCAUGUGUGCGGUUGA | 283 | 570 |  | 
AUCAGCUCGUCAGGAUAUACGUCACUGCGUCAGCAGUGUGGUAAGAGCACAUGAGGAUCACCCAUGUAGAAGGGACGAGCUGAU | 6.31 | 9.48 |  | 
UUUCCGCGAGGAUAUGCGGGCUGUGCUUUUCAUUUCUUACAACAUGAGGAUCACCCAUGUAGAAGGUGCUUCUU | 213 | 189 |  | 
AUAAAUCAUGUAGGAUAUGCGUGGCGAAGCUAUGCAGAAGGACAUGAGGAUCACCCAUGUCUUUCCGUCUGCGUACAGACGGAA | 33.4 | 311 |  | 
AACGACUGAGGAUAUACAUGAGGAUCACCCAUGUAUUGAAAUACGUGCUUGGUCAACUGUAGAAGGCAGAAUAA | 15.7 | 40.6 |  | 
GAACUGAAGCAUAGCUUUAGUCGUACAUGAGGAUCACCCAUGUAGGAUAUGGUAGGCUUAGCUUACUAGAAGGAUAGAGUGAUC | 140 | 66.8 |  | 
CAUUAUGUUGAGGAUAUGCACCGGCUCACUGACGCAGAAGGCGACACAUGAGGAUCACCCAUGUCAGUUCGCGA | 15.5 | 15.8 |  | 
UUCGUGUGACAGAAGGGUCUUUCGGGCUGGGAGGCAGGAUAUGUGACAUGAGGAUCACCCAUGUUGGUAUCGUCUGUGUGUACG | 6.15 | 12.8 |  | 
GGCGAGUGAGGAUAUCUGAUGUCUAACUUCGGUUAGACAUCAGAGAAGGCACAUGAGGAUCACCCAUGUCCGCC | 19.3 | 17.1 |  | 
AAUAAUUAGUAAGGAUAUACUAGUGAUUAGCUUGUAGAAGGUACAGUCUUAUGUAUAACAAAUUAACAUGAGGAUCACCCAUGU |  |  | 8.8 | 8.1
AAUUUAAUACAUGAGGAUCACCCAUGUAAUACUUGUAAGAUCAAGGAUAUCAGCUCGAAUAGAGCUGAGAAGGUGAUCACAUGU |  |  | 75.9 | 227
GCUUCACAUGAGGAUCACCCAUGUUUUCGGAGUCGAGGAUAUGGUCACUGUAAACAGUGGCCAGAAGGCGAGGAGC |  |  | 18.2 | 16.7
UGUCGGAGCAGAGGAUAUUACAUGAGGAUCACCCAUGUAUCAACCAAUAGCUGGAAACAGCAAUGUAAGAAGGCUGCUCCGACA | 7.54 | 19.8 |  | 
CAUCUGUGAGGAUAUGGUGAGUAGUGCCUGAGCGCUGCUCACCAGAAGGCACAUGAGGAUCACCCAUGUAUGAC | 48.4 | 188 |  | 
GUGAUCCCGGUUAGGAUAUUAGUGAUGUACACCUCUGAGAAGGGACAUGAGGAUCACCCAUGUCGCCUUGAAAC | 17.7 | 22.6 |  | 
GCAUCACAUGAGGAUCACCCAUGUCUUCGGAGCGGAGGAUAUGGUCACUGUAAACAGUGGCCAGAAGGCUGGAUGC |  |  |  | 25.5
UUUAAGCUCACAUGAGGAUCACCCAUGUCCGUUCGCCCGGACAGAAGGCACCCAUGACAAUGCGGUGAGGAUAUGUCAGCAAGG |  |  | 120 | 13.1
UGAUCGAGAGAUCUUAGAUUCUGCAAGGAUAUGCAGGAGUUGCGCUUUACAUGAGGAUCACCCAUGUAGAAGGUGUAGAGUCUA | 6.62 | 8.08 |  | 
GCGGGUAAAGCAGGAUAUCUAAUGUCACGGAAACAUGAGGAUCACCCAUGUAGAGAAGGGCUAAGUCAUACAAUUCGAAUUUGC | 9.04 | 8.24 |  | 
UUAUACGCUGAGGAUAUCAUCACUGAGAGGUGAUGAGAAGGCGGUACAUGAGGAUCACCCAUGUCUAUGGGCAG | 291 | 418 |  | 

Sequence | apparent Kd [1] [nM] | apparent Kd [2] [nM] | apparent Kd [3] [nM] | apparent Kd [4] [nM]
CUAGUUGUCGCAGGAUAUGCCCGCUGGUUGGAGGCAGAAGGGUGACACCAAAUAUUAUACAUGAGGAUCACCCAUGUCGCCAAC |  |  | 17.9 | 19.3
GCGUUGUACGAGAAGGCCAAUACAUGAGGAUCACCCAUGUUAAGUUGUUUUGGAGGAUAUCGAUCAUCUACAAUAAUGCAACGC | 6.74 | 6.03 |  | 
GUUGCACAAGUUAACAUGAGGAUCACCCAUGUCAAAAGACAUGAGGAUAUGGAUCUGAAGAAGAUCCAGAAGGCAUAAUGCUAA |  |  | 796 | 117
CUUCUUGGGCAAGGAUAUCCUGUGCGGUUCCGGCUCGUGUCUGUCACAUGAGGAUCACCCAUGUGGGAGAAGGUGCCUGCGGUC | 6.15 | 6.79 |  | 
UAGUCGGUAGAUAAUAAUGAAUACAUGAGGAUCACCCAUGUAUAGGAUAUCGUCAGGAAUACUGACGAGAAGGAUACAUCCGAC | 16.1 | 18.4 |  | 
CAGGAUAGAGGAUAUACAUAGAUACAGGUUCAUGUAAUCCUACAUGAGGAUCACCCAUGUAGAAGGCUAUCCUG | 15 | 43.3 |  | 
GGUGCGUAUGUGAGGAUAUGCUGGUCCUUGGCUCGGCAGAAGGCACAUGAGGAUCACCCAUGUGGUGUCGUACU | 130 | 46 |  | 
CAGUGCAUUGAGAAGGGACACCGGGAUCCCAACUUCUCUCAUAACGGACAUGAGGAUCACCCAUGUCAGGAUAUCAACGUUUAG | 23.1 | 16.7 |  | 
CGCAUGCGUAGUAUUAGUUGCUGACAGGAUAUGACAUGAGGAUCACCCAUGUUUAUUAAGAAGAUUCAGAAGGGUCACGUUGCG | 6.87 | 5.8 |  | 
UGAACUUCAGAGAAGGUCGAACGGCAACGAUUCGAAGGAUAUCUGGAAACAUGAGGAUCACCCAUGUAACCGGGUGGAUGUCCU | 43.3 | 182 |  | 
GGUACUCAAAGAGUACUUGGUCGAACAUGAGGAUCACCCAUGUAGGAUAUGCGAAGCAAGAAGUAGCAGAAGGACAUGUGCAGC | 14.8 | 43.7 |  | 
AUCAGCUCGUCAGGAUAUACGUCACUGCGUCAGCAGUGUGGUAAGAUCACAUGAGGAUCACCCAUGUAGAAGGGACGAGCUGUU | 13.2 | 269 |  | 
CUUUUAUAAUAGAAGGUUGACUUUAAGUGGAUCACCCAUGUGUAGGUACAAAGGAUAUGUAGUUACAUGAGGAUCACCCAUGUU |  |  | 306 | 201
AAAUUUAACGAAGGAUAUGCUGACAUGAGGAUCACCCAUGUGUGCUUUGUGUUGCUGAAACGGGAGCAGAAGGUCGUAUACAUA | 82.5 | 82.5 |  | 
ACGCGAUGGGAGAAGGUACUUUAAAAUAUUUCCACAUGAGGAUCACCCAUGUAAGGAUAUCCCAUCGUUAAAUAUUAUACAGCA | 7.07 | 5.91 |  | 
UGACACAUGAGGGUCUCCCUUGACAUGAGGAUCACCCAUGUGCAGGAUAUACGUGUGAUGGUAUAGUAGAAGGGCACUCUAUGU | 30.6 | 40.5 |  | 
AAAACAUGAGGAUCACCCAUGUAAAGAUCGGUUAAUAGAAGUGAGGAUAUGCUUAAUAUAAGGUAGCAGAAGGCACUGGGUACA |  |  | 23.3 | 25.7
UGUCGGAGCAGAGGAUAUUACAUGAGGAUCACCCAUGUAAUAAGAUCAAGCUGGAAACAGCAAUGUAAGAAGGCUGCUCCGACA | 16.9 | 43.3 |  | 
AAGUAGUGUGUGAGGAUAUUGGUGGAAUGACAUAUUAAGAAGGCACAUGAGGAUCACCCAUGUGGGUUGUCACG | 49.2 | 120 |  | 
GCGUUCUUGUAGAAGGUACUUUCAACAUCUUAUAAACGCUAGACACAUGAGGAUCACCCAUGUUGUAAGGAUAUACAUGAACGC |  |  | 11.3 | 10.9
GUGAGGUAAGGAUAUAGUAGUGAAGGUAAAAUAUGAGAAUGCUAGAAGGUACAUGAGGAUCACCCAUGUUAGGG | 211 | 203 |  | 
AACGCGUCAGGAUAUGCCAUAAAUUACCUAGUACGACCAUAGCAGAAGGGACAUGAGGAUCACCCAUGUAAAUA | 40.5 | 28.3 |  | 
GUUGUAUUAAGUUCAUACUAUAUGAUAGAAGGUGAAAGAUAGACAUGAGGAUCACCCAUGUAAUUCAAGGAUAUGUAGUUACUC |  |  | 28.4 | 20.4
UUCAGACAUGAGGAUCACCCAUGUGAGGAUAUGAUGCAGCAGUGGUCUACGCUGUGCAUCAGAAGGCACAUGUG | 140 | 32.7 |  | 
